Results as given in ChEMBL document CHEMBL5303300, “EUbOPEN Chemogenomics Library - Multiplex” (2023).
Several values for one entry are separate records, joined by “and”; a condition that tells them apart may be missing. Identical values can stand only once.

System: HEK-293T
Assay: Multiplex assay against HEK293T
Type: toxicity, cell-based
Conditions: human, number of replicates 2
Summary of the method: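 With compound added, live cells were imaged on a CQ1 microscope at 37°C and 5% CO2; staining with Hoechst33342, BioTracker Green Microtubule Cytoskeleton Dye, MitoTracker Red and Annexin V Alexa Fluor 680 had been done at seeding. The CellPathfinder machine-learning gating scheme split cells into Hoechst high-intensity objects or normal cells, normal cells into healthy, pyknosed or fragmented nuclei, and pyknosed cells into mitotic or apoptotic. The tubulin, mitochondrial-mass and membrane-permeability phenotypes are per cents of healthy-nucleus cells.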

[1] = 12 h, 10 µM, compound concentration 10 uM
[2] = 24 h, 10 µM, compound concentration 10 uM
[3] = 48 h, 10 µM, compound concentration 10 uM
[4] = 12 h, 1 µM, compound concentration 1 uM
[5] = 24 h, 1 µM, compound concentration 1 uM
[6] = 48 h, 1 µM, compound concentration 1 uM

## CN[C@@H]1C[C@H]2O[C@@](C)([C@@H]1OC)n1c3ccccc3c3c4c(c5c6ccccc6n2c5c31)C(=O)NC4 [STAUROSPORINE]
[1]
  Population Apoptotic (%): 56% and 55% and 68% and 63%
  Population Fragmented Nuclei (%): 20% and 14% and 21%
  Population Healthy Nuclei (%): 37% and 34% and 23% and 29%
  Population Hoechst High Intensity Objects (%): 7% and 8% and 5%
  Population Membrane Permeable-Phenotype (%): 11% and 12% and 7%
  Population Mitochondria Different-Phenotype (%): 46% and 52% and 60% and 51%
  Population Mitotic Cells (%): 43% and 44% and 31% and 36%
  Population Normal (%): 92% and 91% and 94%
  Population Pyknosed Nuclei (%): 41% and 51% and 55% and 50%
  Population Tubulin-Different-Phenotype (%): 72% and 77% and 76%
[2]
  Population Apoptotic (%): 85% and 83% and 86%
  Population Fragmented Nuclei (%): 16% and 13%
  Population Healthy Nuclei (%): 17% and 22% and 23% and 18%
  Population Hoechst High Intensity Objects (%): 12% and 8% and 10% and 7%
  Population Membrane Permeable-Phenotype (%): 10% and 7% and 6%
  Population Mitochondria Different-Phenotype (%): 45% and 63% and 62%
  Population Mitotic Cells (%): 14% and 16% and 13%
  Population Normal (%): 87% and 91% and 89% and 92%
  Population Pyknosed Nuclei (%): 66% and 64% and 63% and 65%
  Population Tubulin-Different-Phenotype (%): 58% and 59% and 76% and 79%
[3]
  Population Apoptotic (%): 90% and 89% and 87% and 81%
  Population Fragmented Nuclei (%): 13% and 11% and 10%
  Population Healthy Nuclei (%): 23% and 17% and 22% and 20%
  Population Hoechst High Intensity Objects (%): 14% and 9% and 11%
  Population Membrane Permeable-Phenotype (%): 11% and 6% and 5%
  Population Mitochondria Different-Phenotype (%): 47% and 62% and 64% and 65%
  Population Mitotic Cells (%): 9% and 10% and 12% and 18%
  Population Normal (%): 85% and 90% and 88%
  Population Pyknosed Nuclei (%): 63% and 71% and 66%
  Population Tubulin-Different-Phenotype (%): 59% and 72% and 68% and 75%

## Cc1ccc2c(c1CCC(=O)O)CC[C@@H](NS(=O)(=O)c1ccc(Cl)cc1)C2 [TERUTROBAN]
[4]
  Population Apoptotic (%): 59% and 56%
  Population Fragmented Nuclei (%): 2% and 4%
  Population Healthy Nuclei (%): 81%
  Population Hoechst High Intensity Objects (%): 7%
  Population Membrane Permeable-Phenotype (%): 3% and 2%
  Population Mitochondria Different-Phenotype (%): 20% and 14%
  Population Mitotic Cells (%): 40% and 43%
  Population Normal (%): 92%
  Population Pyknosed Nuclei (%): 15% and 14%
  Population Tubulin-Different-Phenotype (%): 47%
  Total Cell Count: 534 and 671
[1]
  Population Apoptotic (%): 55% and 71%
  Population Fragmented Nuclei (%): 5% and 3%
  Population Healthy Nuclei (%): 77% and 81%
  Population Hoechst High Intensity Objects (%): 8%
  Population Membrane Permeable-Phenotype (%): 4% and 1%
  Population Mitochondria Different-Phenotype (%): 24% and 20%
  Population Mitotic Cells (%): 44% and 28%
  Population Normal (%): 91%
  Population Pyknosed Nuclei (%): 17% and 15%
  Population Tubulin-Different-Phenotype (%): 70% and 50%
  Total Cell Count: 599 and 487
[5]
  Population Apoptotic (%): 65% and 40%
  Population Fragmented Nuclei (%): 7% and 6%
  Population Healthy Nuclei (%): 81% and 86%
  Population Hoechst High Intensity Objects (%): 6% and 9%
  Population Membrane Permeable-Phenotype (%): 3%
  Population Mitochondria Different-Phenotype (%): 6% and 5%
  Population Mitotic Cells (%): 35% and 59%
  Population Normal (%): 93% and 90%
  Population Pyknosed Nuclei (%): 10% and 6%
  Population Tubulin-Different-Phenotype (%): 30% and 25%
  Total Cell Count: 837 and 1016
[2]
  Population Apoptotic (%): 58% and 52%
  Population Fragmented Nuclei (%): 9% and 6%
  Population Healthy Nuclei (%): 79% and 84%
  Population Hoechst High Intensity Objects (%): 8% and 9%
  Population Membrane Permeable-Phenotype (%): 2% and 3%
  Population Mitochondria Different-Phenotype (%): 9% and 7%
  Population Mitotic Cells (%): 41% and 47%
  Population Normal (%): 91% and 90%
  Population Pyknosed Nuclei (%): 11% and 9%
  Population Tubulin-Different-Phenotype (%): 44% and 35%
  Total Cell Count: 911 and 714
[6]
  Population Apoptotic (%): 11%
  Population Fragmented Nuclei (%): 12% and 9%
  Population Healthy Nuclei (%): 82% and 86%
  Population Hoechst High Intensity Objects (%): 7% and 9%
  Population Membrane Permeable-Phenotype (%): 4% and 7%
  Population Mitochondria Different-Phenotype (%): 0% and 1%
  Population Mitotic Cells (%): 88%
  Population Normal (%): 92% and 90%
  Population Pyknosed Nuclei (%): 4% and 3%
  Population Tubulin-Different-Phenotype (%): 12% and 11%
  Total Cell Count: 2114 and 2407
[3]
  Population Apoptotic (%): 26% and 21%
  Population Fragmented Nuclei (%): 14% and 10%
  Population Healthy Nuclei (%): 80% and 86%
  Population Hoechst High Intensity Objects (%): 9% and 8%
  Population Membrane Permeable-Phenotype (%): 6% and 5%
  Population Mitochondria Different-Phenotype (%): 1%
  Population Mitotic Cells (%): 73% and 78%
  Population Normal (%): 90% and 91%
  Population Pyknosed Nuclei (%): 5% and 3%
  Population Tubulin-Different-Phenotype (%): 20% and 15%
  Total Cell Count: 1958 and 1618
